In ChEMBL document CHEMBL3232988, “Design, synthesis and biological evaluation of a series of pyrano chalcone derivatives containing indole moiety as novel anti-tubulin agents” (Bioorg Med Chem, 2014):
The source made the active and inactive calls. The calls are words filed in the database; no cut-off is given here.

Legend:
HepG2 [1] = test: Antitumor activity against human HepG2 cells xenografted in BALB/c nude mouse assessed as tumor growth inhibition at 5 mg/kg, iv administered once every 2 days for 21 days measured every 3 days up to 35 days relative to control; assay type: functional; details: read-out: TGI
How it was run: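 Female BALB/c nude mice, six weeks old (16–18 g), inoculated in the right gluteal region with 1 × 10⁷ HepG2 cells in 0.1 mL DMEM. When tumours reached 100 mm³, mice were randomised into four groups of six. Dosing was by tail-vein injection; the vehicle group followed the test schedule. Tumours were measured by caliper every 3 days, with volume = π/6 × length × width × width.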

HepG2 [2] = test: Cell cycle arrest in human HepG2 cells assessed as accumulation at G2/M-phase after 24 hrs by propidium iodide staining-based flow cytometric analysis; assay type: functional
How it was run: (§1)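 HepG2 cells (2 × 10⁵) cultured 24 h, then given 0.1% DMSO vehicle or compound for 24 h. Fixed in ice-chilled methanol at least 30 min at 4 °C, washed twice with PBS, then stained 0.5 h at 37 °C in PBS with 1 mg/mL RNase A and propidium iodide. DNA content measured by flow cytometry for phase distribution.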

HepG2 [3] = test: Cell cycle arrest in human HepG2 cells assessed as accumulation at G2/M-phase at 0.375 uM after 24 hrs by propidium iodide staining-based flow cytometric analysis (reference value: 25.5%); assay type: functional; how it was run: as §1
[4] = Antiproliferative activity against taxol resistant human HCT8 cells after 24 hrs by MTT assay; assay type: functional, cell-based; details: HCT-8, 24 h
How it was run: (§2)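 Seeded at 1 × 10⁴ cells per well, incubated 24 h before treatment. MTT (20 µL of 5 mg/mL in PBS) added per well and incubated until purple precipitate appeared. Medium removed, precipitate dissolved in 150 µL DMSO, shaken 10 min, absorbance read at 570 nm. Growth expressed as percentage of untreated control.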

MCF7 = test: Antiproliferative activity against human MCF7 cells after 24 hrs by MTT assay; assay type: functional, cell-based; details: MCF7, 24 h; how it was run: as §2
[5] = Cytotoxicity against human LO2 cells after 24 hrs by MTT assay; assay type: cell-based; details: L02, 24 h; how it was run: as §2
HepG2 [6] = test: Cell cycle arrest in human HepG2 cells assessed as accumulation at G2/M-phase at 0.125 uM after 24 hrs by propidium iodide staining-based flow cytometric analysis (reference value: 25.5%); assay type: functional; how it was run: as §1
PC-3 = test: Antiproliferative activity against human PC3 cells after 24 hrs by MTT assay; assay type: functional, cell-based; details: PC-3, 24 h; how it was run: as §2
HCT-116 = test: Antiproliferative activity against human HCT116 cells after 24 hrs by MTT assay; assay type: functional, cell-based; details: HCT-116, 24 h; how it was run: as §2
[7] = Antiproliferative activity against human […] cells after 24 hrs by MTT assay; assay type: functional, cell-based; how it was run: as §2
A549 = test: Antiproliferative activity against human A549 cells after 24 hrs by MTT assay; assay type: functional, cell-based; details: A549, 24 h; how it was run: as §2
HepG2 [8] = test: Cell cycle arrest in human HepG2 cells assessed as accumulation at G2/M-phase at 0.25 uM after 24 hrs by propidium iodide staining-based flow cytometric analysis (reference value: 25.5%); assay type: functional; how it was run: as §1
HepG2 [9] = test: Induction of apoptosis in human HepG2 cells after 48 hrs by propidium iodide staining-based flow cytometric analysis; assay type: functional, cell-based
HepG2 [10] = test: Cell cycle arrest in human HepG2 cells assessed as accumulation at S-phase at 0.25 uM after 24 hrs by propidium iodide staining-based flow cytometric analysis (reference value: 32%); assay type: functional; how it was run: as §1
K562 = test: Antiproliferative activity against human K562 cells after 24 hrs by MTT assay; assay type: functional, cell-based; details: K562, 24 h; how it was run: as §2
HepG2 [11] = test: Cell cycle arrest in human HepG2 cells assessed as accumulation at G1-phase at 0.125 uM after 24 hrs by propidium iodide staining-based flow cytometric analysis (reference value: 42.5%); assay type: functional; how it was run: as §1
HepG2 [12] = test: Cell cycle arrest in human HepG2 cells assessed as accumulation at G2/M-phase at 0.50 uM after 24 hrs by propidium iodide staining-based flow cytometric analysis (reference value: 25.5%); assay type: functional; how it was run: as §1
HepG2 [13] = test: Cell cycle arrest in human HepG2 cells assessed as accumulation at S-phase at 0.50 uM after 24 hrs by propidium iodide staining-based flow cytometric analysis (reference value: 32%); assay type: functional; how it was run: as §1
Rattus norvegicus = species: Rattus norvegicus; test: Inhibition of rat tubulin polymerization at 10 uM measured for 60 mins by luminometric analysis
HepG2 [14] = test: Antitumor activity against human HepG2 cells xenografted in BALB/c nude mouse assessed as tumor growth inhibition at 30 mg/kg, iv administered once every 2 days for 21 days measured every 3 days up to 35 days relative to control; assay type: functional; details: read-out: TGI
How it was run: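 Female BALB/c nude mice, six weeks old (16–18 g), inoculated in the right gluteal region with 1 × 10⁷ HepG2 cells in 0.1 mL DMEM. At 100 mm³, randomized into four groups of six. Tail-vein dosing every other day for 21 days; vehicle control on the same schedule; 5-Fu 5 mg/kg iv daily as reference. Caliper measurement every 3 days, volume = π/6 × length × width × width. Compared with control by t test.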

HepG2 [15] = test: Cell cycle arrest in human HepG2 cells assessed as accumulation at S-phase at 0.125 uM after 24 hrs by propidium iodide staining-based flow cytometric analysis (reference value: 32%); assay type: functional; how it was run: as §1
HepG2 [16] = test: Cell cycle arrest in human HepG2 cells assessed as accumulation at G1-phase at 0.375 uM after 24 hrs by propidium iodide staining-based flow cytometric analysis (reference value: 42.5%); assay type: functional; how it was run: as §1
[17] = Antiproliferative activity against vincristine resistant human HCT8 cells after 24 hrs by MTT assay; assay type: functional, cell-based; details: HCT-8, 24 h; how it was run: as §2
HepG2 [18] = test: Antiproliferative activity against human HepG2 cells after 24 hrs by MTT assay; assay type: functional, cell-based; details: HepG2, 24 h; how it was run: as §2
HepG2 [19] = test: Cell cycle arrest in human HepG2 cells assessed as accumulation at S-phase at 0.375 uM after 24 hrs by propidium iodide staining-based flow cytometric analysis (reference value: 32%); assay type: functional; how it was run: as §1
SK-OV-3 = test: Antiproliferative activity against human SKOV3 cells after 24 hrs by MTT assay; assay type: functional, cell-based; details: SK-OV-3, 24 h; how it was run: as §2
HepG2 [20] = test: Cell cycle arrest in human HepG2 cells assessed as accumulation at G1-phase at 0.50 uM after 24 hrs by propidium iodide staining-based flow cytometric analysis (reference value: 42.5%); assay type: functional; how it was run: as §1

## O=c1[nH]cc(F)c(=O)[nH]1 [FLUOROURACIL]
HepG2 [1]
  inhibition in vivo at 5 mg/kg: 25.9%

## CCC(=O)Oc1ccc(C(=O)/C=C/c2ccc3c(ccn3C)c2)c2c1C=CC(C)(C)O2
HepG2 [2]
  Activity: Dose-dependent effect
HepG2 [3]
  Activity: 75%
[4]
  IC50: 1.6 µM
MCF7
  IC50: 1.5 µM
[5]
  IC50: > 10 µM
HepG2 [6]
  Activity: 26.2%
PC-3
  IC50: 0.65 µM
HCT-116
  IC50: 1.28 µM
[7]
  IC50: 1.8 µM
A549
  IC50: 0.68 µM
HepG2 [8]
  Activity: 60.7%
HepG2 [9]
  Activity: Dose-dependent effect
HepG2 [10]
  Activity: 35%
K562
  IC50: 0.8 µM
HepG2 [11]
  Activity: 30.7%
HepG2 [12]
  Activity: 86%
HepG2 [13]
  Activity: 12.4%
Rattus norvegicus
  inhibition: Active
HepG2 [14]
  inhibition in vivo at 30 mg/kg: 56.6%
HepG2 [15]
  Activity: 43.1%
HepG2 [16]
  Activity: 2.5%
[17]
  IC50: 0.45 µM
HepG2 [18]
  IC50: 0.22 µM
HepG2 [19]
  Activity: 22.5%
SK-OV-3
  IC50: 0.23 µM
HepG2 [20]
  Activity: 1.6%
